The campaign covered roughly 240,000 compounds. About 950 (0.4%) were called active.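 How the source made its calls: active means lipid droplet intensity inhibited by at least 50%, with more than 500 cells counted; inconclusive means wells with under 300 cells, treated as cytotoxic; inactive means the rest.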 The full list was thinned out, with actives kept by preference.
experiment: oleate-induced lipid droplet accumulation in AML12 cells – imaging, high-throughput imaging, BODIPY stain, primary screen (AID 1656); details: AML12 mouse hepatocytes, oleate lipid droplets, at 6.5 µM; cell count: measured here: cell count, cytotoxicity flag; inhibition: stronger effect = higher value;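 on cell count: cells counted across two imaged fields per well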
Method in brief: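 material = mouse AML12 hepatocyte cell line, fixed after treatment | also added = 100 µM oleic acid challenge | doses = compound at 6.5 µM only | schedule = overnight exposure | technique = Image-based BODIPY and DAPI two-channel analysis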

| SMILES | cell count | inhibition |
| --- | --- | --- |
| Cc1ccc(Nc2cc(C)nc3c(C)ccc([N+](=O)[O-])c23)cc1 | 674 cells | 57.6% (active) |
| CCOCCCN(C)C1CCN(C(=O)c2oc3ccccc3c2NC(=O)COc2cccc(C)c2)CC1 | 640 cells | -24.8% (inactive) |
| COc1ccc(-c2c(C#Cc3ccccc3)c3ccccc3n2C)cc1 | 742 cells | -11.3% (inactive) |
| CCC(CC)NC(=O)/C=C/c1cccc([N+](=O)[O-])c1 | 628 cells | -7.2% (inactive) |
| CCn1c(SCc2cccc(C(=O)O)c2)nnc1-c1ccc(Cl)cc1 | 802 cells | 11.8% (inactive) |
| Cn1nccc1C(=O)NC1CCCc2c1cnn2-c1ccccc1F (stereo not drawn) | 545 cells | -55.5% (inactive) |
| Cc1ccc(NC(=O)c2cc(-c3ccccc3O)n[nH]2)cc1C | 660 cells | 31.5% (inactive) |
| CN(CC1CCCO1)S(=O)(=O)c1ccc(C(=O)Nc2ccc(F)cc2)cc1 (stereo not drawn) | 687 cells | -1.2% (inactive) |
| O=C(Nc1ncc([N+](=O)[O-])s1)C1COc2ccccc2O1 (stereo not drawn) | 840 cells | -18.9% (inactive) |
| COc1ccc(-c2csc(-c3cccs3)n2)cc1OC | 713 cells | 8.5% (inactive) |
| COc1cc(/C=N/NC(=O)c2cccnc2)ccc1OC(=O)c1cccc(Br)c1 | 669 cells | -11.9% (inactive) |
| CCCCNC(=O)c1cn(CC)c2cc(N3CCN(C(=O)c4ccco4)CC3)c(F)cc2c1=O | 705 cells | -15.8% (inactive) |
| CC(C)(C)NC(=O)Cn1cnc2cc([N+](=O)[O-])ccc2c1=O | 720 cells | 58.1% (active) |
| COc1ccc(CCNC(=O)C(=O)NCC2OCCN2S(=O)(=O)c2cccs2)cc1OC (stereo not drawn) | 689 cells | -12.1% (inactive) |
| N#C/C(=C\C1=C(N2CCOCC2)C(=C\c2ccccc2)/CC1)C(=O)Nc1ccccc1F | 430 cells | 56.4% (active) |
| CC(=O)N1c2ccc(S(=O)(=O)N3CCC(C(=O)N4CCN(c5ccccc5)CC4)CC3)cc2CC1C (stereo not drawn) | 669 cells | -1.7% (inactive) |
| COc1cc(SC)ccc1C(=O)N(Cc1ccccc1)c1ccccc1 | 608 cells | -8.6% (inactive) |
| CCN(CC)c1ccc(NC(=O)CCc2nnc3ccc(N4CCCCC4)nn23)c(C)c1 | 801 cells | 3.4% (inactive) |
| O=C(NC(=S)Nc1ccccc1N1CCCCC1)c1ccc(F)cc1 | 720 cells | 8.8% (inactive) |
| COc1cccc(C(=O)N/N=C(\C)c2cccc(NC(=O)c3ccc(F)cc3)c2)c1OC | 678 cells | -6.8% (inactive) |
| COc1cccc(NC(=O)CN(C)C(=O)c2ccccc2CCc2ccccc2)c1 | 836 cells | -9.7% (inactive) |
| OC(c1nnc(-c2ccccc2)o1)c1cccs1 (stereo not drawn) | 773 cells | 16.7% (inactive) |
| COc1ccccc1NC(=O)CCCc1c[nH]c2ccccc12 | 740 cells | -19.1% (inactive) |
| CCCN(CCC)c1nc2c(C)cccn2c(=O)c1/C=C1/SC(=S)N(Cc2ccco2)C1=O | 775 cells | 57.5% (active) |
| CCOc1ccccc1NC(=S)N1CCN(c2cccc(C)c2C)CC1 | 777 cells | -21% (inactive) |
| Cc1ccc(/C=C2/SC(=S)N(CCC(=O)NCCCN3CCOCC3)C2=O)cc1 | 794 cells | -18.3% (inactive) |
| C(=N/Nc1cc(N2CCOCC2)nc(N2CCOCC2)n1)/c1ccccc1 | 583 cells | 120% (active) |

| SMILES | cell count | inhibition |
| --- | --- | --- |
| COc1ccc(C)cc1N(C(=O)Cn1nnc(-c2ccc(C)o2)n1)C(C(=O)NC1CCCC1)c1ccncc1 (stereo not drawn) | 749 cells | -20.1% (inactive) |
| Cc1cc(NC(=O)CSc2nc(C(C)C)nc3sc4c(c23)CCC(C)C4)no1 (stereo not drawn) | 668 cells | 105% (active) |
| COc1cccc(/C=C(/CC(=O)Nc2ccc(N3CCOCC3)cc2)c2nc3ccccc3s2)c1 | 578 cells | 77.8% (active) |
| Cc1ccc2cc(C)c(N3CCN(c4ccc(F)cc4)CC3)nc2c1 | 820 cells | 15% (inactive) |
| COc1ccc(Cl)cc1NC(=O)CN(C)C(=O)CCCc1c[nH]c2ccccc12 | 812 cells | 53.5% (active) |
| CCCNC(=O)CCc1c(C)nc2c(c(C)nn2-c2ccc(C)cc2)c1C | 848 cells | 10.2% (inactive) |
| CCC1=C(C(=O)OC)C(c2cc(OC)ccc2OC)C(C#N)=C(N)O1 (stereo not drawn) | 697 cells | -12.3% (inactive) |
| COc1ccc(Cl)cc1NC(=O)CN(C)C(=O)CNC(=O)C12CC3CC(CC(C3)C1)C2 | 778 cells | 18.1% (inactive) |
| CCCc1cc(C(=O)N2CCCC(CO)(CCCc3ccccc3)C2)n(C)n1 (stereo not drawn) | 631 cells | -27.5% (inactive) |
| COCCc1nn2c(=O)cc(COC(=O)c3cc(OC)c(OC)c(OC)c3)nc2s1 | 701 cells | 7.1% (inactive) |
| CCOC(=O)N1CCN(C(=O)c2ccc3c(=O)n(CCc4ccc(OC)c(OC)c4)c(=O)[nH]c3c2)CC1 | 684 cells | 16.5% (inactive) |
| CC1CCN(CCCn2c(SCC(=O)NC3CCCC3)nc3ccccc3c2=O)CC1 | 704 cells | -17.3% (inactive) |
| CC1CC(C)CN(CCOc2cccc3ccccc23)C1 (stereo not drawn) | 797 cells | -2.9% (inactive) |
| Cc1ccc(CNC(=O)CCS(=O)(=O)c2ccc3c(c2)CC(C)N3C(=O)C2CC2)o1 (stereo not drawn) | 715 cells | -2.5% (inactive) |
| CCc1ccc2nc(N(CCCN(C)C)C(=O)c3ccc4c(c3)OCCO4)sc2c1 | 802 cells | 0% (inactive) |
| Cc1ccccc1OCC(=O)Nc1ccc(S(=O)(=O)N2CCOCC2)cc1 | 768 cells | -7.1% (inactive) |
| CCOC(=O)C1(Cc2ccccc2C)CCCN(C(=O)CCc2c(C)noc2C)C1 (stereo not drawn) | 656 cells | -27.4% (inactive) |
| Cc1c2cnn(CC(=O)NCCCN3CC(C)CC(C)C3)c(=O)c2c(C)n1Cc1ccc(Cl)cc1 (stereo not drawn) | 643 cells | -27.4% (inactive) |
| CCOCCCNc1nc(-c2ccccc2)nc2ccccc12 | 835 cells | 1.2% (inactive) |
| COc1ccc(N(CC(=O)Nc2cc(OC)cc(OC)c2)S(=O)(=O)c2c(C)n[nH]c2C)cc1 | 704 cells | -4% (inactive) |
| CC(C)CCn1c(=O)c2c(nc3n2CCCN3Cc2ccccc2)n(C)c1=O | 827 cells | -12.4% (inactive) |
| CCc1ccc(C(CNc2nc(C(F)(F)F)nc3ccccc23)N(C)C)cc1 (stereo not drawn) | 654 cells | -18.7% (inactive) |
| O=C(c1ccc(OC2CCN(C/C=C/c3ccc(F)cc3)CC2)cc1)N1CCCCC1 | 815 cells | 2% (inactive) |
| CC(=O)c1cccc(NC(=O)CN2C(=O)c3cccnc3Oc3ccc(Cl)cc32)c1 | 693 cells | -16.7% (inactive) |
| CC1CCN(C(=S)NC(=O)c2ccccc2Br)CC1 | 661 cells | -5.4% (inactive) |
| COC(=O)c1cc(NS(=O)(=O)c2ccc3c(c2)c(=O)n(C)c(=O)n3C)cc(C(=O)OC)c1 | 716 cells | -11.5% (inactive) |
| COc1ccc(CCNC(=O)COC(=O)/C=C/c2cccs2)cc1OC | 727 cells | 2.8% (inactive) |

| SMILES | cell count | inhibition |
| --- | --- | --- |
| COc1cc2c(cc1OC)CN(C(=O)c1cc(S(=O)(=O)N3CCCCC3)ccc1Cl)CC2 | 813 cells | -18.7% (inactive) |
| COC(=O)c1ccc(COc2ccc(/C=C/C(=O)c3ccc(OC)c(CSCC(=O)O)c3)cc2OC)cc1 | 891 cells | -2% (inactive) |
| CSc1ccccc1C(=O)NCc1ccccc1 | 673 cells | 4% (inactive) |
| CCCCN1C(=O)/C(=C2/C=CC=CN2C)SC1=S | 765 cells | -17.5% (inactive) |
| COc1ccc(/C=C(/CC(=O)Nc2ccc(C)cc2)c2nc3ccccc3s2)cc1 | 713 cells | -0.1% (inactive) |
| COCn1c(C(O)c2ccccc2)cc2ccccc21 (stereo not drawn) | 813 cells | -9.2% (inactive) |
| Cc1cc(C(C)(C)C)n2nc(C)c(-c3ccccc3)c2n1 | 401 cells | 2% (inactive) |
| Cc1nc(SCC(=O)Nc2cc(C)on2)c2c3c(sc2n1)CCCC3 | 678 cells | 5.3% (inactive) |
| CCOC(=O)CC1(NC(=O)c2cc(COc3cncc(Cl)c3)on2)CCCCC1 | 665 cells | 11.8% (inactive) |
| CCc1cccc(NC(=O)CCCN2C(=O)C(c3ccccc3)Oc3cccnc32)c1 (stereo not drawn) | 663 cells | -3.4% (inactive) |
| Cc1ccc(-c2csc(NC(=O)Cc3cccs3)n2)cc1C | 732 cells | 12.4% (inactive) |
| CCOc1ccc(-n2c(SCC(=O)OC)nc3sc4c(c3c2=O)CCN(C)C4)cc1 | 796 cells | 4.9% (inactive) |
| COc1ccc(/C=N/N=C2/C(=O)Nc3ccccc32)cc1O | 676 cells | 9.7% (inactive) |
| O=c1[nH]cccc1-c1nc2ccccc2n1Cc1ccc(Cl)cc1 | 844 cells | 10.1% (inactive) |
| CC(=O)Nc1cccc(Nc2nc(-c3cccs3)nc3ccccc23)c1 | 775 cells | 2.7% (inactive) |
| COc1cc(/C=N/NC(=O)c2ccoc2C)ccc1OCCN1CCCCC1 | 729 cells | 4.7% (inactive) |
| Cc1c(C=O)c2ccccc2n1CCOc1ccccc1 | 839 cells | -1% (inactive) |
| Cn1c(=O)[nH]c(=O)c2c1nc(N1CCN(C(c3ccccc3)c3ccccc3)CC1)n2CCO | 768 cells | 60.3% (active) |
| CC1CCCN(CCCNC(=O)CN2C(=O)COc3ccc(S(=O)(=O)N4CCOCC4)cc32)C1 (stereo not drawn) | 780 cells | -12.4% (inactive) |
| COc1cccc(Cn2cc(/C=N/NC(=O)c3cc(O)cc(O)c3)c3ccccc32)c1 | 740 cells | -2.5% (inactive) |
| O=C1/C(=C/c2ccc(F)cc2)SC(=S)N1CCCC(=O)N1CCCCC1CCO (stereo not drawn) | 789 cells | -7.9% (inactive) |
| Cc1cc(Nc2ccc(N3CCOCC3)cc2)c2cccc(C)c2n1 | 761 cells | 11.3% (inactive) |
| O=C(NCCCN1CCOCC1)c1cc(-c2ccccc2F)no1 | 726 cells | 6.3% (inactive) |
| Cc1ccc2sc(N(CCN(C)C)C(=O)/C=C/c3cccs3)nc2c1C | 660 cells | 4.4% (inactive) |
| CC(C)c1ccc(N(C(=O)c2ccco2)C(C(=O)NC2CCCC2)c2cccnc2)cc1 (stereo not drawn) | 761 cells | -17.7% (inactive) |

Source: PubChem BioAssay AID1656 (Sanford-Burnham Center for Chemical Genomics, 2009)
